Assay results reported in ChEMBL document CHEMBL1921792, “Synthesis and anticonvulsant activity of trans- and cis-2-(2,6-dimethylphenoxy)-N-(2- or 4-hydroxycyclohexyl)acetamides and their amine analogs” (Bioorg Med Chem, 2011).
Active and inactive are the calls of the source.

What was measured:
Mus musculus [1] = assay: Anticonvulsant activity in mouse assessed as protection against maximal electric shock-induced seizures at 30 mg/kg, ip after 0.5 hrs; format: functional, organism-based; design: dose 30 mg/kg
How it was run: (§1)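 Phase I maximal electroshock screen in mice. Compound given ip as a suspension in 0.5% methylcellulose at 30, 100 or 300 mg/kg, tested at 30 min and 4 h. Small groups (1–8); result is number protected/number tested.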

Mus musculus [2] = assay: Anticonvulsant activity in mouse assessed as protection against maximal electric shock-induced seizures at 30 mg/kg, ip after 4 hrs; format: functional, organism-based; design: dose 30 mg/kg; how it was run: as §1
Mus musculus [3] = assay: Anticonvulsant activity against subcutaneous pentylenetetrazole-induced seizures in mouse at 30 mg/kg, ip after 0.5 hrs; format: functional, organism-based; design: dose 30 mg/kg
How it was run: (§2)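 Phase I screen in mice. Compound given ip as a suspension in 0.5% methylcellulose, read at 30 min and 4 h. Pentylenetetrazole 85 mg/kg in 0.9% NaCl was injected sc into the posterior midline and animals watched ≥30 min. Protection meant no clonic spasm lasting ≥5 s. Groups of 1–8 animals; result is protected/tested.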

Mus musculus [4] = assay: Anticonvulsant activity against subcutaneous pentylenetetrazole-induced seizures in mouse at 30 mg/kg, ip after 4 hrs; format: functional, organism-based; design: dose 30 mg/kg; how it was run: as §2
Mus musculus [5] = assay: Anticonvulsant activity against subcutaneous pentylenetetrazole-induced seizures in mouse at 100 mg/kg, ip after 0.5 hrs; format: functional, organism-based; design: dose 100 mg/kg; how it was run: as §2
Mus musculus [6] = assay: Anticonvulsant activity in mouse assessed as protection against maximal electric shock-induced seizures at 3 mg/kg, ip after 0.5 hrs; format: functional, organism-based; design: dose 3 mg/kg
Mus musculus [7] = assay: Neurotoxicity in mouse assessed as inability to maintain equilibrium on rotarod at 30 mg/kg, ip after 0.5 hrs by rotarod test; format: toxicity, organism-based; design: dose 30 mg/kg, route intraperitoneal; conditions: in vivo
How it was run: (§3)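 Drug given ip to mice as a suspension in 0.5% methylcellulose. At the stated time after dosing, each mouse was placed on a 1 inch knurled rod turning at 6 rpm. Neurotoxicity = inability to stay balanced at least 1 min in each of three trials. Scored as animals toxic/animals tested in small groups.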

Mus musculus [8] = assay: Neurotoxicity in mouse assessed as inability to maintain equilibrium on rotarod at 100 mg/kg, ip after 0.5 hrs by rotarod test; format: toxicity, organism-based; design: dose 100 mg/kg, route intraperitoneal; conditions: in vivo; how it was run: as §3
Mus musculus [9] = assay: Neurotoxicity in mouse assessed as inability to maintain equilibrium on rotarod at 300 mg/kg, ip after 0.5 hrs by rotarod test; format: toxicity, organism-based; design: dose 300 mg/kg, route intraperitoneal; conditions: in vivo; how it was run: as §3
Mus musculus [10] = assay: Neurotoxicity in mouse assessed as inability to maintain equilibrium on rotarod at 3 mg/kg, ip after 0.5 hrs by rotarod test; format: toxicity, organism-based; design: dose 3 mg/kg, route intraperitoneal; conditions: in vivo
Mus musculus [11] = assay: Neurotoxicity in mouse assessed as inability to maintain equilibrium on rotarod at 10 mg/kg, ip after 0.5 hrs by rotarod test; format: toxicity, organism-based; design: dose 10 mg/kg, route intraperitoneal; conditions: in vivo
Mus musculus [12] = assay: Neurotoxicity in mouse assessed as inability to maintain equilibrium on rotarod at 30 mg/kg, ip after 4 hrs by rotarod test; format: toxicity, organism-based; design: dose 30 mg/kg, route intraperitoneal; conditions: in vivo; how it was run: as §3
[13] = Neurotoxicity in ip dosed mouse assessed as inability to maintain equilibrium on rotarod by rotarod test; format: toxicity, organism-based; conditions: in vivo
How it was run: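 Mice dosed ip with a suspension in 0.5% methylcellulose, then placed on a 1 inch knurled plastic rod rotating at 6 rpm. Toxicity = failure to keep equilibrium for at least 1 min in each of three trials.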

[14] = Neurotoxicity in po dosed rat assessed as neurological deficit […]; format: toxicity, organism-based; conditions: in vivo
How it was run: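 Rats dosed orally with a suspension in 0.5% methylcellulose. Neurological deficit judged by ataxia and loss of placing response and muscle tone.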

Mus musculus [15] = assay: Anticonvulsant activity in ip dosed mouse assessed as protection against maximal electric shock-induced seizures; format: functional; conditions: Mus musculus, ip; read-out: ED50
Rattus norvegicus [16] = assay: Anticonvulsant activity in po dosed rat assessed as protection against maximal electric shock-induced seizures; format: functional
Mus musculus [17] = species on record: Mus musculus; assay: Protective index, ratio of TD50 for neurotoxicity in mouse to ED50 for inhibition of maximal electroshock-induced seizures in mouse; format: functional
Rattus norvegicus [18] = species on record: Rattus norvegicus; assay: Protective index, ratio of TD50 for neurotoxicity in rat to ED50 for inhibition of maximal electroshock-induced seizures in rat; format: functional
Rattus norvegicus [19] = assay: Anticonvulsant activity in rat assessed as protection against maximal electric shock-induced seizures at 30 mg/kg, po after 4 hrs; format: functional, organism-based; design: dose 30 mg/kg
How it was run: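 MES test in rats dosed orally at 30 mg/kg as a suspension in 0.5% methylcellulose, read at 0.25–4 h. Four rats per time point; result is protected/tested.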

Rattus norvegicus [20] = assay: Neurotoxicity in rat assessed as neurological deficit at 30 mg/kg, po after 0.25 hrs […]; format: toxicity, organism-based; design: dose 30 mg/kg, route oral; conditions: in vivo
How it was run: (§4)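 Rats given the compound, suspended in 0.5% methylcellulose, by the stated route and dose. Neurological deficit was recorded at the listed times as ataxia and loss of placing response and muscle tone. Reported as number of rats showing toxicity/number tested.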

Rattus norvegicus [21] = assay: Neurotoxicity in rat assessed as neurological deficit at 30 mg/kg, po after 0.5 hrs […]; format: toxicity, organism-based; design: dose 30 mg/kg, route oral; conditions: in vivo; how it was run: as §4
Rattus norvegicus [22] = assay: Neurotoxicity in rat assessed as neurological deficit at 30 mg/kg, po after 1 hr […]; format: toxicity, organism-based; design: dose 30 mg/kg, route oral; conditions: in vivo; how it was run: as §4
Rattus norvegicus [23] = assay: Neurotoxicity in rat assessed as neurological deficit at 30 mg/kg, po after 2 hrs […]; format: toxicity, organism-based; design: dose 30 mg/kg, route oral; conditions: in vivo; how it was run: as §4
Rattus norvegicus [24] = assay: Neurotoxicity in rat assessed as neurological deficit at 30 mg/kg, po after 4 hrs by rotarod test; format: toxicity, organism-based; design: dose 30 mg/kg, route oral; conditions: in vivo; how it was run: as §4
Rattus norvegicus [25] = assay: Anticonvulsant activity in rat assessed as protection against maximal electric shock-induced seizures at 30 mg/kg, ip after 0.25 hrs; format: functional, organism-based; design: dose 30 mg/kg
How it was run: (§5)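 Time-to-peak-effect assay: MES protection read at 0.25–4 h after dosing. Mice ip (60–130 mg/kg), rats po (15 or 30 mg/kg) or ip (30 mg/kg). Groups of 4–8; result is protected/tested.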

Rattus norvegicus [26] = assay: Anticonvulsant activity in rat assessed as protection against maximal electric shock-induced seizures at 30 mg/kg, ip after 0.5 hrs; format: functional, organism-based; design: dose 30 mg/kg; how it was run: as §5
Rattus norvegicus [27] = assay: Anticonvulsant activity in rat assessed as protection against maximal electric shock-induced seizures at 30 mg/kg, ip after 1 hr; format: functional, organism-based; design: dose 30 mg/kg; how it was run: as §5
Rattus norvegicus [28] = assay: Anticonvulsant activity in rat assessed as protection against maximal electric shock-induced seizures at 30 mg/kg, ip after 2 hrs; format: functional, organism-based; design: dose 30 mg/kg; how it was run: as §5
Rattus norvegicus [29] = assay: Anticonvulsant activity in rat assessed as protection against maximal electric shock-induced seizures at 30 mg/kg, ip after 4 hrs; format: functional, organism-based; design: dose 30 mg/kg; how it was run: as §5
Rattus norvegicus [30] = assay: Neurotoxicity in rat assessed as neurological deficit at 30 mg/kg, ip after 1 hr; format: toxicity, organism-based; design: dose 30 mg/kg, route intraperitoneal; conditions: in vivo; how it was run: as §4
Rattus norvegicus [31] = assay: Neurotoxicity in rat assessed as neurological deficit at 30 mg/kg, ip after 2 hrs; format: toxicity, organism-based; design: dose 30 mg/kg, route intraperitoneal; conditions: in vivo; how it was run: as §4
Rattus norvegicus [32] = assay: Neurotoxicity in rat assessed as neurological deficit at 30 mg/kg, ip after 4 hrs; format: toxicity, organism-based; design: dose 30 mg/kg, route intraperitoneal; conditions: in vivo; how it was run: as §4
Mus musculus [33] = assay: Anticonvulsant activity against […] in mouse assessed as increase in tonic threshold at 8 mg/kg, ip by threshold tonic extension test; format: functional, organism-based; design: dose 8 mg/kg
How it was run: (§6)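 Threshold tonic extension test in mice. The compound was given ip, then pentylenetetrazol was infused until the first twitch and the first clonus. PTZ dose was calculated from the infusion speed. Mean of 8 animals ± S.E.M.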

Mus musculus [34] = assay: Anticonvulsant activity against […] in mouse assessed as increase in tonic threshold at 28 mg/kg, ip by threshold tonic extension test; format: functional, organism-based; design: dose 28 mg/kg; how it was run: as §6
Rattus norvegicus [35] = assay: Anticonvulsant activity in ip dosed rat assessed as time to show peak effect of protection against maximal electric shock-induced seizures; format: functional; how it was run: as §5

Cc1cccc(C)c1OCCNC1CCCCC1O (racemic)
Activity (Mus musculus [1]): Active | Activity (Mus musculus [2]): inactive | Activity (Mus musculus [3]): inactive | Activity (Mus musculus [4]): inactive | Activity (Mus musculus [5]): inactive | Activity (Mus musculus [6]): inactive | Activity (Mus musculus [7]): Toxic | Activity (Mus musculus [8]): Toxic | Activity (Mus musculus [9]): Toxic | Activity (Mus musculus [10]): Non-toxic | Activity (Mus musculus [11]): Non-toxic | Activity (Mus musculus [12]): Non-toxic | TD50 [13]: 28.4 mg/kg | TD50 [14]: > 500 mg/kg | ED50 (Mus musculus [15]): 7.73 mg/kg | ED50 (Rattus norvegicus [16]): 26.2 mg/kg | Ratio TD50/ED50 (Mus musculus [17]): 3.9 | Ratio TD50/ED50 (Rattus norvegicus [18]): >19.06 | Activity (Rattus norvegicus [19]): inactive | Activity (Rattus norvegicus [20]): Non-toxic | Activity (Rattus norvegicus [21]): Non-toxic | Activity (Rattus norvegicus [22]): Non-toxic | Activity (Rattus norvegicus [23]): Non-toxic | Activity (Rattus norvegicus [24]): Non-toxic | Activity (Rattus norvegicus [25]): Active | Activity (Rattus norvegicus [26]): Active | Activity (Rattus norvegicus [27]): Active | Activity (Rattus norvegicus [28]): inactive | Activity (Rattus norvegicus [29]): inactive | Activity (Rattus norvegicus [30]): Non-toxic | Activity (Rattus norvegicus [31]): Non-toxic | Activity (Rattus norvegicus [32]): Non-toxic | Activity (Mus musculus [33]): inactive | Activity (Mus musculus [34]): inactive | Time (Rattus norvegicus [35]): 0.25 h
